Usually ΔTm stands for the change in melting temperature against a reference sample.

The results in this text go back to ChEMBL document CHEMBL1155073, “Molecular recognition of a DNA:RNA hybrid: sub-nanomolar binding by a neomycin-methidium conjugate” (Bioorg Med Chem Lett, 2008).

Assay [1] in a line: Binding affinity to synthetic poly(dG):poly(dC) DNA:DNA duplex assessed as melting temperature at 2.2 uM. The essentials:
(§1)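 Thermal denaturation of each nucleic acid (20 µM/bp) with ligand at 2.2 µM, with melting temperatures read from UV and CD melting profiles. ΔTm is taken against the ligand-free Tm0.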

Assay [2] can be described thus: Binding affinity to synthetic A-site RNA assessed as melting temperature at 2.2 uM. The essentials:
as §1

Assay [3] has as its system DNA. Put plainly: Binding affinity to calf thymus DNA assessed as melting temperature at 2.2 uM. The format is nucleic-acid assay. Particulars: Bos taurus. The essentials:
as §1

Assay [4] is described as follows: Binding affinity to synthetic poly(dA):2poly(dT) DNA:DNA duplex assessed as melting temperature at 2.2 uM. The essentials: as §1
Assay [5] is described as follows: Binding affinity to synthetic poly(dA):poly(dT) DNA:DNA duplex assessed as melting temperature at 2.2 uM. The essentials: as §1
Assay [6] can be described thus: Binding affinity to synthetic poly(dA-dT):poly(dA-dT) DNA: DNA duplex assessed as melting temperature at 2.2 uM. The essentials: as §1
A short description of assay [7]: Binding affinity to synthetic poly(rA):poly(rU) RNA:RNA duplex assessed as melting temperature at 2.2 uM. The essentials: as §1
A short description of assay [8]: Binding affinity to synthetic poly(dA):poly(rU) DNA:RNA hybrid assessed as melting temperature at 2.2 uM. The essentials:
as §1

The nature of assay [9]: Binding affinity to synthetic poly(rA):poly(dT) DNA:RNA hybrid assessed as melting temperature at 2.2 uM. The essentials: as §1
Assay [10] in a line: Binding affinity to synthetic A-site RNA assessed as change in melting temperature at 2.2 uM. The essentials: as §1
Assay [11] has as its system DNA. Put plainly: Binding affinity to calf thymus DNA assessed as change in melting temperature at 2.2 uM. The format is nucleic-acid assay. The settings on record: Bos taurus. The essentials:
as §1

Assay [12] can be described thus: Binding affinity to synthetic poly(dA): 2poly(dT) DNA:DNA duplex assessed as change in melting temperature at 2.2 uM. The essentials:
as §1

Assay [13] can be described thus: Binding affinity to synthetic poly(dA):poly(dT) DNA:DNA duplex assessed as change in melting temperature at 2.2 uM. The essentials:
as §1

The nature of assay [14]: Binding affinity to synthetic poly(dA-dT):poly(dA-dT) DNA:DNA duplex assessed as change in melting temperature at 2.2 uM. The essentials: as §1
A short description of assay [15]: Binding affinity to synthetic poly(rA):poly(rU) RNA:RNA duplex assessed as change in melting temperature at 2.2 uM. The essentials:
as §1

Assay [16] is described as follows: Binding affinity to synthetic poly(dA):poly(rU) DNA:RNA hybrid assessed as change in melting temperature at 2.2 uM. The essentials: as §1
The nature of assay [17]: Binding affinity to synthetic poly(rA):poly(dT) DNA:RNA hybrid assessed as change in melting temperature at 2.2 uM. The essentials:
as §1

Assay [18] can be described thus: Binding affinity to synthetic poly(dA):poly(rU) DNA:RNA hybrid assessed as association constant at 20 degC. The essentials: (§2)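 Apparent association constant is estimated from the UV/CD melting-temperature shift (Eq. 1). Binding stoichiometry n comes from fluorescence titrations, duplex melting enthalpy from DSC, and free ligand is taken as half the total. The value is extrapolated to 20 °C by integrated van't Hoff using dilution-corrected excess-site ITC enthalpies (15, 20, 25 °C) and derived ΔCp. Buffer: 10 mM sodium cacodylate, 0.5 mM EDTA, 100 mM NaCl, pH 5.5.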

Assay [19] in a line: Binding affinity to synthetic poly(dA-dT):poly(dA-dT) DNA:DNA duplex assessed as association constant at 20 degC. The essentials:
as §2

A short description of assay [20]: Binding affinity to synthetic poly(rA):poly(rU) RNA duplex assessed as association constant at 20 degC.
A short description of assay [21]: Binding affinity to synthetic poly(rA):poly(rU) DNA:RNA hybrid assessed as association constant at 20 degC. The essentials: as §2

For the compound `C[n+]1c(-c2ccc(C(=O)NCCSC[C@H]3O[C@@H](O[C@@H]4[C@@H](O)[C@H](N)C[C@H](N)[C@H]4O[C@H]4O[C@H](CN)[C@@H](O)[C@H](O)[C@H]4N)[C@H](O)[C@@H]3O[C@H]3O[C@@H](CN)[C@@H](O)[C@H](O)[C@H]3N)cc2)c2cc(N)ccc2c2ccc(N)cc21`, the Tm in [1] is over 95 °C; in assay [2] it was 79.8 °C; in assay [3], over 95 °C; in assay [4], 75.9 °C; in assay [5] it was 76.1 °C; in assay [6] it was 66.2 °C. Also, the Tm turned out to be 77 °C in assay [7], 90.5 °C in assay [8] and 82.4 °C in assay [9]. The ΔTm in assay [10] is 8.1 °C; in [11] it was over 8.1 °C; in assay [12], 7.7 °C; in assay [13], 7.7 °C; in assay [14] it was 7.4 °C; in assay [15], 34.3 °C. The figures for the ΔTm in [16] and in assay [17] were 46.9 °C and 20.1 °C, respectively. Moreover, the Ka in assay [18] was 4.8 ×10¹⁰ /M; in [19], 1 ×10⁶ /M; in [20], 2.1 ×10⁹ /M.
On to `NC[C@@H]1O[C@H](O[C@H]2[C@@H](O)[C@H](O[C@@H]3[C@@H](O)[C@H](N)C[C@H](N)[C@H]3O[C@H]3O[C@H](CN)[C@@H](O)[C@H](O)[C@H]3N)O[C@@H]2CO)[C@H](N)[C@@H](O)[C@@H]1O`, for which the Tm in assay [6] is 62.9 °C; in assay [7], 64.7 °C; in assay [8], 65.8 °C. Further, the figures for the Ka in assay [18], in assay [19] and in [20] were 9.9 ×10⁶ /M, 7 ×10⁴ /M and 2.6 ×10⁷ /M, respectively.
With `CC[n+]1c(-c2ccccc2)c2cc(N)ccc2c2ccc(N)cc21`, the Tm was found to be 63.2 °C in assay [6], 64.2 °C in assay [7] and 61.8 °C in [8]. Further, the Ka in assay [18] was found to be 9.3 ×10⁶ /M; in assay [21] it was 1.8 ×10⁶ /M; in assay [19], 2 ×10⁵ /M.
